From article PMC2846993 (Biochimica et biophysica acta, 2010)
Values joined by “and” are separate entries in the source; they are usually repeats but may differ in a detail not shown here. Equal values may be shown once.

Columns and labels:
[1] = system: Glu^1-Pg; conditions: saturating amounts of 6-AHA, Cl^−-containing buffer; ref [14],[19],[20]; cited from earlier work
[2] = molecular target: T1, Glu^1-Pg activation by uPA (Homo sapiens, UniProt P00747); conditions: 6-AHA, acetate buffer; ref [34]; cited from earlier work
T1 sequence (P00747 20-810 limits assumed): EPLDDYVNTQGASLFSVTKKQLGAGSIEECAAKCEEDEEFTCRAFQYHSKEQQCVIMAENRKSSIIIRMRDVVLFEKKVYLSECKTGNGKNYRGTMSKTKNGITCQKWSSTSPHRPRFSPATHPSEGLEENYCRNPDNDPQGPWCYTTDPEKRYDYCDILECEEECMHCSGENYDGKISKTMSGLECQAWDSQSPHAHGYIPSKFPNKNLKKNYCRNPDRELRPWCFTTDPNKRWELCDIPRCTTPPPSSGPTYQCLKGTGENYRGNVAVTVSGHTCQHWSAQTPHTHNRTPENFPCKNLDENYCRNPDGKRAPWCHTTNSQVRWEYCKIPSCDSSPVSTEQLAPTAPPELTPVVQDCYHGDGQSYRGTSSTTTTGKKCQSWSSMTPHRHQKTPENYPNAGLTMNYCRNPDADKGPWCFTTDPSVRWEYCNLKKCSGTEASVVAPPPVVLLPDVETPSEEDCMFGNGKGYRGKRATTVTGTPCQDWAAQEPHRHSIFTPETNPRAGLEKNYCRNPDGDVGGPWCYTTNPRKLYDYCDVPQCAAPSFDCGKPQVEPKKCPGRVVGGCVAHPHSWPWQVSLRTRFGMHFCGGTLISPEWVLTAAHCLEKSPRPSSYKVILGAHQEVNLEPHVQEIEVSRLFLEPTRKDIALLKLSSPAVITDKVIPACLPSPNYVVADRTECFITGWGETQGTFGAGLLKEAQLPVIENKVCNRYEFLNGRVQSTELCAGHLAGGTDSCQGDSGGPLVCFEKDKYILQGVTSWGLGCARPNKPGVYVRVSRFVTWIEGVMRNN

[3] = molecular target: T1, Glu^1-Pg activation by uPA; test: uPA-catalyzed Pg activation, chromogenic substrate S-2251; assay type: biochemical; conditions: 1 mM 6-AHA
[4] = molecular target: Wild type (wt) human Glu^1-Pg (plasminogen) (human); test: SPR
[5] = molecular target: Glu^1-Pg activation by SK (Homo sapiens, UniProt P00747); test: SK-mediated; assay type: biochemical, human Glu^1-Pg; SK from Streptococcus equisimilis
[6] = Sedimentation equilibrium / self-association; assay type: physicochemical; conditions: PAM 22 μM, 20 °C, representative scan at 15,000 rpm
Procedure, shortened: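 Test protein at 22 μM final in 10 mM HEPES/100 mM NaCl, pH 7.4, at 20 °C. Centrifuged at 10,000 and 15,000 rpm. Apparent molecular weight came from a global fit of three scans at both speeds. Radius vs absorbance was simulated for the purely monomeric protein.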

| Compound | Kd [4] | koff [4] [s⁻¹] | kon [4] [M⁻¹ s⁻¹] | further results |
| --- | --- | --- | --- | --- |
| NCCCCCC(=O)O [6-AHA, 6-aminohexanoic acid] |  |  |  | decrease in sedimentation coefficient (S°20,w) of Pg [1]: approximately 1 unit; increase in Pg conversion by uPA [2]: 1.2 fold; rate enhancement of uPA-catalyzed Pm generation ([3]; Cl^− buffer (data not shown)): 2.2 fold; rate enhancement of uPA-catalyzed Pm generation ([3]; acetate buffer (data not shown)): 1.1 fold |
| K^98A/K^111A PAM (KK-PAM) (from UniProt P49054 30-384) (natural protein) | 38 nM and 44 nM | 0.0095 | 250000 |  |
| K^98A/R^101A/H^102A/E^104A/K^111A PAM (KRHEK-PAM) (from UniProt P49054 30-384) (natural protein) | 50 nM | 0.017 | 340000 |  |
| R^101A/H^102A PAM (RH-PAM) (from UniProt P49054 30-384) (natural protein) | 424 nM and 731 nM | 0.014 | 33000 |  |
| Wt-PAM (Pg-binding group A streptococcal M-like protein, GAS strain NS13) (from UniProt P49054 30-384) (natural protein) | 23 nM and 33 nM | 0.0079 | 340000 |  |
| wt-PAM: Pg-binding group A streptococcal M-like protein, GAS strain NS13, full-length wild type (VEKLTADAELQRLKNERHEEAELERLKSEY) |  |  |  | increase in SK-mediated Pg activation rate ([5]; 20 nM PAM, Pg 80 nM, equimolar SK, 10 mM HEPES/100 mM NaCl, pH 7.4): 3.6 fold; enhancement in Pg conversion rate by SK ([5]; 500 nM PAM, Cl^− buffer (data not shown)): 220 fold; apparent molecular weight (Mw,app), self-association [6]: 71600 |
